Structures are written as SMILES.

This is an account of results in paper PMC2889198 (Bioconjugate chemistry, 2009).

For experiment [1], the system named is Tumor necrosis factor alpha-stimulated gene-6 (TSG6), C-terminal His6-tag. Briefly: SPR binding kinetics of tris-NTA chip with His6-tagged TSG6. As to conditions: for ka Instant association rate constant / kd Instant dissociation rate constant: 25 °C, 1:1 binding model; for Kd: read-out: KD Equilibrium dissociation constant, 25 °C, 1:1 binding model. The method in brief: (§1)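 Streptavidin chip washed with 50 mM NaOH/1 M NaCl and run in HBS-P pH 7.4 at 25 °C. Flow cell 1 is a blank; the others carry biotin-tris-NTA at about 50 RU. Each cycle: 5 mM NiCl2 activation, His6-protein injection (1–10 nM; mKate in 1 nM steps, 7 nM omitted), 0.3 M EDTA strip, 0.25% SDS/0.5 M NaCl rinse. Duplicates, double-referenced, global 1:1 Langmuir fit.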
Background: In SPR one partner is held on a chip, and binding of the other changes the refractive index at the surface.

For experiment [2], the system named is Androgen receptor N-terminal domain (AR-NTD), C-terminal His6-tag. The experiment is described as follows: SPR binding kinetics of tris-NTA chip with His6-tagged AR-NTD. As to conditions: for kd Instant dissociation rate constant / ka Instant association rate constant: 25 °C, 1:1 binding model; for ka Instant association rate constant: Ni(II)-activated tris-NTA; for Kd: read-out: KD Equilibrium dissociation constant, 25 °C, 1:1 binding model. Put shortly: as §1

Another experiment deals with His6-tagged peptide […]. Briefly: SPR binding kinetics of tris-NTA chip with His6-peptide. As to conditions: for ka Instant association rate constant / kd Instant dissociation rate constant: 25 °C, 1:1 binding model; for Kd: read-out: KD Equilibrium dissociation constant, 25 °C, 1:1 binding model.
Experiment [3] concerns Monomeric Katushka (mKate), C-terminal His6-tag. Briefly: SPR binding kinetics of tris-NTA chip with His6-mKate. The note with it: for kd Instant dissociation rate constant / ka Instant association rate constant: 25 °C, 1:1 binding model; for ka Instant association rate constant: 1~10 nM analyte; for Kd: read-out: KD Equilibrium dissociation constant, 25 °C, 1:1 binding model. The method in brief:
as §1

Experiment [4] concerns the target T1, Yeast cytosine deaminase (yCD), C-terminal His6-tag (Saccharomyces cerevisiae, UniProt Q12178).
T1 sequence (Q12178 with tags, fused parts or gaps): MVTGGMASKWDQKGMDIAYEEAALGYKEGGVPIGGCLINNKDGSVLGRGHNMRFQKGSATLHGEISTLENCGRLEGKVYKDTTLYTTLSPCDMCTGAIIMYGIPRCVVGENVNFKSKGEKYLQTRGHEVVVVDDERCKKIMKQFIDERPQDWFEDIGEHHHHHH
Briefly: SPR binding kinetics of tris-NTA chip with His6-tagged yCD. The note with it: for kon: read-out: ka Instant association rate constant; for koff: read-out: kd Instant dissociation rate constant. The method in brief: as §1

Experiment [5] has as its target hexahistidine (His6) tagged proteins. The note with it: read-out: equilibrium dissociation constant KD between mono-NTA and His6; cited from earlier work.

In general, Kd refers to a measure of binding affinity in units of concentration. For the compound `O=C(O)CN(CC(=O)O)[C@@H](CCCCNC(=O)CCOCCOCCOCCOCCNC(=O)CN(CC(=O)NCCOCCOCCOCCOCCC(=O)NCCCC[C@@H](C(=O)O)N(CC(=O)O)CC(=O)O)[C@@H](CCCCNC(=O)CCCC[C@@H]1SC[C@@H]2NC(=O)N[C@@H]21)C(=O)NCCOCCOCCOCCOCCC(=O)NCCCC[C@@H](C(=O)O)N(CC(=O)O)CC(=O)O)C(=O)O` [Compound 6a], the “ka Instant association rate constant” value in experiment [1] was 6.89 10^5 M^−1 S^−1; in experiment [2] it was 0.94 10^5 M^−1 S^−1; in the experiment with His6-tagged peptide […], 3.09 10^5 M^−1 S^−1; in experiment [3], 5.38 10^5 M^−1 S^−1. The “kd Instant dissociation rate constant” value in experiment [1] is 4.84 10^−3 S^−1; in experiment [2], 1.29 10^−3 S^−1; in the experiment on His6-tagged peptide […], 3.97 10^−3 S^−1; in experiment [3], 1.53 10^−3 S^−1. Besides, the Kd in experiment [1] is 7.03 nM; in experiment [2] it was 13.7 nM; at His6-tagged peptide […] it was 12.8 nM; in experiment [3], 2.84 nM.

`O=C(O)CN(CC(=O)O)[C@@H](CCCCNC(=O)CN(CC(=O)NCCCC[C@@H](C(=O)O)N(CC(=O)O)CC(=O)O)[C@@H](CCCCNC(=O)CCCC[C@@H]1SC[C@@H]2NC(=O)N[C@@H]21)C(=O)NCCCC[C@@H](C(=O)O)N(CC(=O)O)CC(=O)O)C(=O)O` [Compound 6b]: in experiment [4], the kon came to 119000 M⁻¹ s⁻¹ and the koff was 0.00083 s⁻¹. Moreover, in experiment [1], the “ka Instant association rate constant” value was 19.4 10^5 M^−1 S^−1, the “kd Instant dissociation rate constant” value is reported as 5.78 10^−3 S^−1 and the Kd came out at 3 nM. In addition, in experiment [2], the “kd Instant dissociation rate constant” value is 1.40 10^−3 S^−1, the “ka Instant association rate constant” value is on record as 0.81 10^5 M^−1 S^−1 and the Kd worked out at 17.3 nM. In addition, in the experiment on His6-tagged peptide […], the “ka Instant association rate constant” value was 1.86 10^5 M^−1 S^−1, the “kd Instant dissociation rate constant” value is reported as 1.85 10^−3 S^−1 and the Kd was determined as 9.95 nM.

Consider `O=C(O)CN(CC(=O)O)[C@@H](CCCNC(=O)CN(CC(=O)NCCC[C@@H](C(=O)O)N(CC(=O)O)CC(=O)O)[C@@H](CCCCNC(=O)CCCC[C@@H]1SC[C@@H]2NC(=O)N[C@@H]21)C(=O)NCCC[C@@H](C(=O)O)N(CC(=O)O)CC(=O)O)C(=O)O` [Compound 6c], for which, in experiment [4], the kon turned out to be 197000 M⁻¹ s⁻¹ and the koff was 0.00059 s⁻¹. In addition, in experiment [1], the “ka Instant association rate constant” value was 3.92 10^5 M^−1 S^−1, the “kd Instant dissociation rate constant” value is given as 0.008 10^−3 S^−1 and the Kd was 0.02 nM. For the same compound, in experiment [2], the “kd Instant dissociation rate constant” value is 0.27 10^−3 S^−1, the “ka Instant association rate constant” value is 1.44 10^5 M^−1 S^−1 and the dissociation constant Kd came to 1.87 nM. For the same compound, in the experiment with His6-tagged peptide […], the “ka Instant association rate constant” value is 2.19 10^5 M^−1 S^−1, the “kd Instant dissociation rate constant” value was 0.72 10^−3 S^−1 and the Kd is 3.29 nM. Besides, in experiment [3], the “kd Instant dissociation rate constant” value is 0.43 10^−3 S^−1, the “ka Instant association rate constant” value was 10.6 10^5 M^−1 S^−1 and the Kd stood at 0.4 nM.

As for `O=C(O)CN(CC(=O)O)CC(=O)O` [NTA, Nitrilotriacetic acid], the Kd in experiment [5] is 10000 nM.
